Screening data as filed in PubChem BioAssay.
This is a sample that favours compounds with a hit; in the whole collection about 3.1% have one here.
miR-122 sensor = miR-122 Renilla sensor signal increase in Huh7, primary screen, miR-122 inhibitor project, cell-based, single point, plate reader; AID 602342, 2012; 0.3% of 340,000 active; activation (reporter increase), % at 12.5 µM; Huh7 miR-122 Renilla luciferase sensor, 48 h; neutral wells = 0, positive control = 100;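 active means mean replicate activation score at least 90 and every replicate individually at or above 90; inconclusive means only one of the two criteria met; inactive means neither criterion met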;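 further: higher luciferase means less miR-122 activity so hits act as miR-122 inhibitors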
Cneo AK release = Cryptococcus neoformans cell lysis inducers, primary screen, AK release luminescence, single concentration; 0.2% of 360,000 active; lysis activity, % at 15 µM; C. neoformans lysis, adenylate kinase release luminescence, 4 h; normalised: neutral wells 0, clomiphene wells 100; AID 651654, 2012;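 active means mean lysis activity across replicates of at least 80%, whatever share of replicates individually reach that level; inactive means mean lysis activity below 80%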
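Test system: log-phase Cryptococcus neoformans yeast cells; Quantity: yeast cell density of 5 × 10^6 cells/mL; Buffer or medium: YPD; Doses: single compound concentration per well; Timing: 4 h at 37 °C static, read 1 h later; Measured by: AK luminescence; Read-out basis: lysis from increased AK signal; Control set: Clomiphene as positive control.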
Ecoli rRNA inh = reduced GFP signal of wild-type E. coli, primary screen, bacterial rRNA inhibitor project, GFP/RFP fluorescence, OD600, single point. 1.6% of 350,000 active. AID 720706, 2013. GFP signal change (wild-type ribosome), % (test concentration not listed). E. coli WT GFP vs humanized-ribosome RFP mutants, 24 h; hits give low values; DMSO median 0, no signal -100;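 active means significant combined selectivity score with lowered wild-type GFP, culture density cut under 30%, mutant RFP and density less affected; inactive means any of these conditions unmet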
DENV2 CPE rescue = inhibitors of DENV2 cytopathic effect, primary screen, cell-based, plate reader, single concentration; DENV2-infected cells, cytopathic effect rescue; CPE inhibition, % at 9.99 µM; 1.7% of 350,000 active; AID 651640, 2012; in the data active means CPE inhibition above about 20%, passing the limit was not always enough; inconclusive means no clear call, values can overlap the other calls; tested in BHK-21 cells;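 further: 0% = median of neutral control wells and 100% = median of positive control wells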
E-selectin induc = E-selectin induction in HUVECs, primary screen, imaging, HUVEC, immunofluorescence imaging, single point | normalized: neutral wells 0, TNF-alpha wells 100 | activation, % at 7.58 µM | P16581 | AID 686992, 2013 | 0.37% of 260,000 active;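 active means mean E-selectin-positive cell signal at least 10% of the positive control, reached in at least 60% of replicates, without over 20% cell loss; inconclusive means no rule given, readout overlaps actives, possibly toxicity-flagged; inactive means the rest, including those meeting only one limit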
Target sequence (P16581 whole entry, looked up): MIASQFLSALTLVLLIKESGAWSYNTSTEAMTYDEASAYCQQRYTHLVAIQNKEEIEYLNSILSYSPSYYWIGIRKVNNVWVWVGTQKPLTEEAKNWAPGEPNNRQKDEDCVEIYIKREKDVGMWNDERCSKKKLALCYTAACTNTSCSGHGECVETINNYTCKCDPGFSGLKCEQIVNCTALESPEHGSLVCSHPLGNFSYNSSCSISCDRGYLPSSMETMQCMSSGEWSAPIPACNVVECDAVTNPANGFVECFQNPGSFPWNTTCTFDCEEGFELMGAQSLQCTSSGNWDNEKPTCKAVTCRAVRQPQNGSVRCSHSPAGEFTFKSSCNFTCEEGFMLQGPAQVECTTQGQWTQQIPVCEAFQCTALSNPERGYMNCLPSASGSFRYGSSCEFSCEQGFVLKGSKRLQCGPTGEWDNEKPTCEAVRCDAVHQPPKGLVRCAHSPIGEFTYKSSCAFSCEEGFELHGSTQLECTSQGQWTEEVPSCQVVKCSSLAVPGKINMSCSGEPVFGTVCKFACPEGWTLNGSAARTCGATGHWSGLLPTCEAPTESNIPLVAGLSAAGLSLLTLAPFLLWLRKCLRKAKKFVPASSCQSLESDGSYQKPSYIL
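System: HUVEC / Compound: single concentration / Signal: immunofluorescence imaging / Read-out: percent E-selectin-positive cells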
Numbers without * were called inactive; ? = inconclusive; nt = not tested or not shown; ! = not active in a repeat; [ ] = remark or other dose.

SMILES | miR-122 sensor | Cneo AK release | Ecoli rRNA inh | DENV2 CPE rescue | E-selectin induc
CC(C)NC(=O)Nc1ccc2c(c1)C(=O)N([C@H](C)CO)C[C@@H](C)[C@H](CN(C)Cc1ccccc1)O2 | 5[16.7 µM] | 5 | -3 | 43* | 0
O=C(CC1CC1)N1CC2(C1)[C@H](c1ccccc1)[C@@H](CO)N2C(=O)c1cnccn1 | nt | nt | 1 | -5 | 0
CCN(C[C@H]1N[C@H](CO)[C@H]1c1ccc(-c2ccc(F)cc2)cc1)C(=O)COC | -92[16.7 µM] | 2 | -3 | -3 | 0
COc1ccc(-c2noc(CN3CCN(c4ccccc4)CC3)n2)cc1 | -7 | 0 | -5 | 6 | 0
C[C@H]1CN([C@@H](C)CO)S(=O)(=O)c2ccc(C#CCN(C)C)cc2O[C@H]1CN(C)C(=O)C1CCC1 | 1[16.7 µM] | 0 | -2 | 29* | 0
CC(C)C[C@@H](COc1ccccc1)N1CCN(Cc2ccccc2)CCC1=O | nt | nt | -35 | 28* | 0
COc1ccc(NC(=O)c2sccc2-n2cccc2)cc1 | 6 | 1 | -31* | -9 | 6
C=CC1CN(S(=O)(=O)c2ccc(Br)cc2)C(=O)N1c1ccc(Br)cc1 (stereo not drawn) | nt | -2 | nt | -14 | nt
CC(=O)c1sc(-c2ccc(Cl)cc2)cc1N | nt | nt | -30* | -4 | 3
O=C(NCc1nc2ccccc2[nH]1)C1=C[C@H](C2CCCCC2)C[C@H](OCc2ccc(CO)cc2)O1 | -9 | 0 | 16 | 21*! | 0
CCNC(=O)C[C@@H]1C=C[C@@H](NS(=O)(=O)c2ccc(C)cc2)[C@@H](CO)O1 | nt | 1 | -2 | 7 | 0
CCOC(=O)c1ccc(NC(=O)NC2CC3CCC(C2)N3C(=S)NC)cc1 (stereo not drawn) | -1 | 24 | 3 | nt | 2
Cc1ccccc1S(=O)(=O)N(C)C[C@H]1OCc2ccccc2-c2ccccc2C(=O)N([C@H](C)CO)C[C@H]1C | nt | -1 | -3 | -2 | -1
O=C(COc1ccc(Br)cc1)NNC(=O)c1cc(S(=O)(=O)N2CCOCC2)ccc1Cl | nt | -1 | -19* | -6 | nt
Cc1[nH]nc(C(=O)NN=Cc2ccccc2Cl)c1N=NN(C)C | 5 | nt | -21* | 2 | 0
COCC(=O)Nc1ccc2c(c1)C(=O)N(C)C[C@H](OC)[C@H](C)CN[C@@H](C)CO2 | -8[16.7 µM] | -5 | 2 | nt | 0
CC(C)Nc1cc(C(C)(C)C)nc2c(-c3ccccc3)cnn12 | nt | nt | 29 | 46* | 0
COc1cccc(S(=O)(=O)N2CCC3(CC2)CN[C@@H](CO)c2[nH]c4cc(OC)ccc4c23)c1 | nt | nt | -10 | -2 | 0
Cc1cc(/C=N/NC(N)=S)c(C)n1-c1ccc(Cl)c(Cl)c1 | nt | nt | -3 | 0 | nt
Cc1nc2cc(NS(=O)(=O)c3c(C)c(C)cc(C)c3C)ccc2s1 | 313* | -7 | nt | nt | nt
Cc1ccccc1CCN1CCCC(CN(C)C(=O)c2ccc3ncccc3c2)C1 (stereo not drawn) | -7 | -2 | -4 | 1 | 68*
Cc1noc(C)c1NC(=O)Nc1ccc2c(c1)C(=O)N([C@H](C)CO)C[C@@H](C)[C@H](CN(C)C(=O)Nc1ccccc1)O2 | 3[16.7 µM] | nt | 5 | nt | 0
C[C@@H]1CCCCO[C@H](CN(C)C(=O)CCCN(C)C)[C@@H](C)CN([C@@H](C)CO)C(=O)c2cc(NC(=O)Nc3ccccc3)ccc2O1 | 3[16.7 µM] | 2 | 2 | 1 | 0
NC(=O)CC(NC(=O)Cc1ccc(Cl)cc1)c1ccc(NCCOc2ccccc2)c([N+](=O)[O-])c1 (stereo not drawn) | nt | 2 | 8 | 5 | 0
C[C@@H]1CN([C@H](C)CO)C(=O)c2cc(NS(=O)(=O)c3cn(C)cn3)ccc2O[C@@H](C)CCCCO[C@@H]1CN(C)S(=O)(=O)c1ccccc1 | 4[16.7 µM] | 1 | 0 | 3 | nt
SMILES | miR-122 sensor | Cneo AK release | Ecoli rRNA inh | DENV2 CPE rescue | E-selectin induc
C#CCN1C=C(C(=O)OCC)C(C)NS1(=O)=O (stereo not drawn) | -8 | -1 | 12 | -4 | 0
CCC(=O)N(C)C[C@H]1Oc2ncc(Br)cc2C(=O)N([C@@H](C)CO)C[C@H]1C | 2[16.7 µM] | 1 | 6 | 16 | 90*
NNC(=O)c1cc(-c2cccs2)nc2ccccc12 | nt | nt | 6 | nt | 3
CCCOC(=O)C[N+](C)(C)CCOC1CC2CCC1(C)C2(C)C (stereo not drawn) | nt | nt | -47* | -1 | -1
C[C@@H]1CN([C@H](C)CO)C(=O)c2cc(NC(=O)Cn3cnnn3)ccc2O[C@H]1CN(C)S(=O)(=O)c1ccccc1 | 2[16.7 µM] | nt | 1 | 7 | 39*
C[C@H](CO)N1C[C@H](C)[C@H](CN(C)C(=O)Nc2ccc3c(c2)OCO3)Oc2c(NS(=O)(=O)c3ccc(Cl)cc3)cccc2C1=O | 5[16.7 µM] | 6 | -12 | -8 | 50*
COc1ccccc1N1CCN(/N=C\c2sccc2C)CC1 | nt | nt | -28* | -3 | -6
C[C@@H]1CN([C@H](C)CO)C(=O)c2cc(NC(=O)NC3CCCCC3)ccc2O[C@@H]1CN(C)Cc1ccncc1 | -2[16.7 µM] | -4 | -1 | 30* | 0
CCc1ccc(-c2cc(C)no2)cc1S(=O)(=O)NCCc1ccc(OC)c(OC)c1 | 132* | nt | -9 | -1 | nt
CCOC(=O)C1=C(COC(=O)Cc2ccccc2)NC(=O)NC1C (stereo not drawn) | -7 | 0 | 6 | 1 | -1
C[C@@H]1CN([C@@H](C)CO)C(=O)Cc2cc(NC(=O)c3ccncc3)ccc2O[C@H]1CN(C)Cc1ccc(C(=O)Nc2ccccc2N)cc1 | 5[16.7 µM] | -1 | -5 | 72* | -3
O=C(CN1CCN(c2ccc(O)cc2)CC1)Nc1cc(S(=O)(=O)N2CCCC2)ccc1Cl | nt | nt | -21* | 14 | -1
C/C=C/c1ccc([C@H]2[C@@H](CO)N(C(C)=O)[C@H]2CNC(=O)c2ccccc2)cc1 | 21[16.7 µM] | 1 | -6 | 24* | 0
CC1([N+](=O)[O-])COC(c2cccc3ccccc23)OC1 (stereo not drawn) | 1 | 2 | -22* | 4 | 0
Cc1nc(C(F)(F)F)ccc1C(=O)N1CCC1(C)C(=O)NCc1ccc(Cl)cc1 (stereo not drawn) | -3 | 3 | 6 | 69* | 0
O=S(=O)(c1ccccc1)N1CC2(C1)[C@@H](c1ccccc1)[C@@H](CO)N2CC1CCCC1 | nt | nt | -15 | 27* | nt
C[C@H]1CN([C@@H](C)CO)C(=O)c2cccc(NS(=O)(=O)c3cn(C)cn3)c2O[C@@H]1CN(C)Cc1ccc(C(=O)Nc2ccccc2N)cc1 | nt | nt | 5 | 4 | nt
CS(=O)(=O)N(Cc1ccc(C(=O)NC2CCCC2)cc1)c1ccccc1 | nt | nt | 1 | 0 | 2
O=C(NC1CCCCC1)[C@H]1[C@H](CO)[C@H]2Cn3c(cccc3=O)[C@@H]1N2CC1CCCC1 | nt | nt | 1 | -1 | 0
Cc1noc(C)c1S(=O)(=O)N(C)C[C@H]1OCCCC[C@@H](C)Oc2ccc(NC(=O)Nc3ccc4c(c3)OCO4)cc2C(=O)N([C@@H](C)CO)C[C@H]1C | -17[16.7 µM] | -3 | -1 | 86* | 0
CCCC(=O)Nc1ccc2c(c1)C(=O)N(C)C[C@@H](OC)[C@H](C)CN(Cc1ccccc1OC)[C@H](C)CO2 | nt | 7 | -2 | 14 | 0
COc1ccc(/C=C/C(=O)Nc2ccccc2)cc1S(=O)(=O)N1CCOCC1 | -7 | nt | -18* | 3 | 5
CC1CCN(CCOc2ccc(OCc3ccccc3)cc2)CC1 | 2 | -4 | 4 | 36* | nt
